{
  "source": "the RNAGym collection of RNA variant scans (doi:10.1126/science.aae0568)",
  "parents": {"B1": {"name": "tRNA (parent)", "chain": "GUUCCGUUGGCGUAAUGGUAACGCGUCUCCCUCCUAAGGAGAAGACUGCGGGUUCGAGUCCCGUACGGAACG"}},
  "note": "Variants at the floor of the assay were thinned out.",
  "data": [
    {"variants_of": "B1", "assay": "yeast fitness relative to wild type (ratio to wild type); higher = fitter; tRNA-Arg(CCU), competitive growth, 37 C, YPD", "in_short": "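The tRNA-Arg(CCU) gene variants were made by chemical synthesis with a 3% per-site mutation rate at 69 sites and inserted at the native genomic locus of Saccharomyces cerevisiae. After pooling, the strains were competed in YPD at 37°C for 24 hours in six parallel replicates. Gene amplicons from the start population and each end population were read by 100-nucleotide paired-end sequencing, and Darwinian fitness relative to wild type was taken from genotype frequency changes. Genotypes needed ≥ 100 starting reads, and estimates < 0.5 were set to 0.5.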", "values": [
      {"variant": "C11A C22G C29G U53A C55G", "yeast fitness": "≤ 0.5"},
      {"variant": "C11A C22G C29U U32C", "yeast fitness": 0.706},
      {"variant": "C11A C22U C55A", "yeast fitness": "≤ 0.5"},
      {"variant": "C11A C22U G39C U47A", "yeast fitness": "≤ 0.5"},
      {"variant": "C11A C22U U26G A40U G48C", "yeast fitness": 0.537},
      {"variant": "C11A C22U U54C", "yeast fitness": "≤ 0.5"},
      {"variant": "C11A C24G", "yeast fitness": 0.52},
      {"variant": "C11A C24G C30G", "yeast fitness": 0.599},
      {"variant": "C11A C24G C30U C31U C61U G67C", "yeast fitness": "≤ 0.5"},
      {"variant": "C11A C24G U47G", "yeast fitness": "≤ 0.5"},
      {"variant": "C11A C24U C27A C62G", "yeast fitness": "≤ 0.5"},
      {"variant": "C11A C24U C31U", "yeast fitness": 0.547},
      {"variant": "C11A C24U C34A A37U", "yeast fitness": "≤ 0.5"},
      {"variant": "C11A C24U C34U G58C C62G G67A", "yeast fitness": 0.544},
      {"variant": "C11A C24U G48A", "yeast fitness": "≤ 0.5"},
      {"variant": "C11A C24U G67C A70G", "yeast fitness": "≤ 0.5"},
      {"variant": "C11A C24U U32A U35C", "yeast fitness": 0.566},
      {"variant": "C11A C27A", "yeast fitness": 0.654},
      {"variant": "C11A C27A C29A A42C U47A G52A U59C", "yeast fitness": 0.503},
      {"variant": "C11A C27G A70C", "yeast fitness": "≤ 0.5"},
      {"variant": "C11A C27G C31A", "yeast fitness": 0.543},
      {"variant": "C11A C27G C31A G68A", "yeast fitness": "≤ 0.5"},
      {"variant": "C11A C27G C31U G68A", "yeast fitness": "≤ 0.5"},
      {"variant": "C11A C27G C34A A42C U54C C60A C62G A70U", "yeast fitness": 0.624},
      {"variant": "C11A C27G C55U", "yeast fitness": "≤ 0.5"},
      {"variant": "C11A C27G G50A U64G", "yeast fitness": "≤ 0.5"},
      {"variant": "C11A C27G U35A A43U U54C", "yeast fitness": 0.556},
      {"variant": "C11A C27G U64A A65G G67U", "yeast fitness": "≤ 0.5"},
      {"variant": "C11A C27U", "yeast fitness": 0.646},
      {"variant": "C11A C27U C31A", "yeast fitness": "≤ 0.5"},
      {"variant": "C11A C27U G44U", "yeast fitness": "≤ 0.5"},
      {"variant": "C11A C27U U28C A57C C62A", "yeast fitness": 0.716},
      {"variant": "C11A C29A", "yeast fitness": "≤ 0.5"},
      {"variant": "C11A C29A A37U", "yeast fitness": "≤ 0.5"},
      {"variant": "C11A C29A U35A A65G", "yeast fitness": "≤ 0.5"},
      {"variant": "C11A C29G C60U G67A A69U", "yeast fitness": "≤ 0.5"},
      {"variant": "C11A C29G C66U", "yeast fitness": 0.525},
      {"variant": "C11A C29G G44A G56C C62A G67C", "yeast fitness": "≤ 0.5"},
      {"variant": "C11A C29U C33U U54C", "yeast fitness": "≤ 0.5"},
      {"variant": "C11A C30G A45U C60A", "yeast fitness": 0.537},
      {"variant": "C11A C30G A45U C60A C62U", "yeast fitness": "≤ 0.5"},
      {"variant": "C11A C30G C34G", "yeast fitness": 0.579},
      {"variant": "C11A C30U C31U A36G G39C A45U G52C C60A", "yeast fitness": "≤ 0.5"},
      {"variant": "C11A C30U C33G A40G", "yeast fitness": "≤ 0.5"},
      {"variant": "C11A C30U C49G", "yeast fitness": 0.579},
      {"variant": "C11A C31A G44C", "yeast fitness": "≤ 0.5"},
      {"variant": "C11A C31A G44C A65C", "yeast fitness": "≤ 0.5"},
      {"variant": "C11A C31A G44C C60A", "yeast fitness": "≤ 0.5"},
      {"variant": "C11A C31G A42U C62A C66U A69U", "yeast fitness": "≤ 0.5"},
      {"variant": "C11A C31G A69U", "yeast fitness": "≤ 0.5"},
      {"variant": "C11A C31U A37C C66U", "yeast fitness": "≤ 0.5"},
      {"variant": "C11A C31U A37C G51C C55G", "yeast fitness": "≤ 0.5"},
      {"variant": "C11A C31U G41C A43C C60G", "yeast fitness": "≤ 0.5"},
      {"variant": "C11A C31U U53A A65U", "yeast fitness": "≤ 0.5"},
      {"variant": "C11A C33A G68A", "yeast fitness": 0.557},
      {"variant": "C11A C33G A43C G68A", "yeast fitness": 0.61},
      {"variant": "C11A C33U C62U A69C", "yeast fitness": "≤ 0.5"},
      {"variant": "C11A C34A A40G G44C A70U", "yeast fitness": "≤ 0.5"},
      {"variant": "C11A C34A G52C", "yeast fitness": 0.541},
      {"variant": "C11A C34G", "yeast fitness": "≤ 0.5"},
      {"variant": "C11A C34G G67A", "yeast fitness": "≤ 0.5"},
      {"variant": "C11A C34U A42G", "yeast fitness": "≤ 0.5"},
      {"variant": "C11A C34U U53C A69C", "yeast fitness": "≤ 0.5"},
      {"variant": "C11A C46U", "yeast fitness": 0.712},
      {"variant": "C11A C46U A57C C66A", "yeast fitness": "≤ 0.5"},
      {"variant": "C11A C46U U53A G63C", "yeast fitness": "≤ 0.5"},
      {"variant": "C11A C49A", "yeast fitness": "≤ 0.5"},
      {"variant": "C11A C49A C62A", "yeast fitness": "≤ 0.5"},
      {"variant": "C11A C49A C66U", "yeast fitness": "≤ 0.5"},
      {"variant": "C11A C49U G68A", "yeast fitness": "≤ 0.5"},
      {"variant": "C11A C55A", "yeast fitness": "≤ 0.5"},
      {"variant": "C11A C55A C66A", "yeast fitness": "≤ 0.5"},
      {"variant": "C11A C55G A69C", "yeast fitness": "≤ 0.5"},
      {"variant": "C11A C55U", "yeast fitness": 0.514},
      {"variant": "C11A C55U G63A", "yeast fitness": "≤ 0.5"},
      {"variant": "C11A C55U G63A C66G", "yeast fitness": "≤ 0.5"},
      {"variant": "C11A C60G A65U", "yeast fitness": "≤ 0.5"},
      {"variant": "C11A C61U A70C", "yeast fitness": "≤ 0.5"},
      {"variant": "C11A C62A C66U", "yeast fitness": 0.629},
      {"variant": "C11A C62G", "yeast fitness": 0.552},
      {"variant": "C11A C62G A70U", "yeast fitness": 0.542},
      {"variant": "C11A C66U", "yeast fitness": 0.569},
      {"variant": "C11A G12A C29U G48A G50A", "yeast fitness": "≤ 0.5"}
    ]}
  ]
}
